Compound activity (PubChem)
A selection: hits, their analogues and other compounds. The true share with any hit is near 2.9%.
SIRT5 block = blocks human SIRT5 desuccinylation of peptide; Q9NXA8; Purified SirT5, succinyl-peptide AMC, trypsin-coupled fluorescence; inhibition, % at 15 µM; 330,000 tested, 1.1% active; AID 652115; in the data active = inhibition above about 15%; inconclusive = no clear call, values can overlap the other calls
Target sequence (Q9NXA8 whole entry, looked up): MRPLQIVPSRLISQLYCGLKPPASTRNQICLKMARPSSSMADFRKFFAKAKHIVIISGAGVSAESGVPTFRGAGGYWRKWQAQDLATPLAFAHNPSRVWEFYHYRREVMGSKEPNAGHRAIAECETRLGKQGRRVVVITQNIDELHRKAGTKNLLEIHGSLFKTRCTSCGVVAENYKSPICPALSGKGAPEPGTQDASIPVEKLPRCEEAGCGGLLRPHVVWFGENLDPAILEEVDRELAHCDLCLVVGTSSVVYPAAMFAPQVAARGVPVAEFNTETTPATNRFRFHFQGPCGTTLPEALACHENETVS
CAL PDZ FP-1 = inhibitors of human CAL PDZ peptide binding; Q9HD26; purified CAL PDZ, TMR-peptide fluorescence polarization, 1 h; inhibition, % at 24.9 µM; 300,000 tested, 0.92% active; AID 602252;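 active = mean inhibition of at least 30% with at least half of replicates also reaching 30%; inconclusive = no clear call, values can overlap the other calls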;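 note: 0% = DMSO neutral control and 100% = excess unlabeled competitor peptide PRC23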
ERAP1 inh = ERAP1 (human) enzyme inhibition | Q9NZ08 | 340,000 tested, 0.15% active | inhibition, % at 10.7 µM | recombinant ERAP1, Leu-AMC fluorescence, 60 min | AID 652197;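 active = mean replicate inhibition of at least 30%, or all replicates individually reaching that 30% level; inactive = mean below 30% and not every replicate reaching it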;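 note: 0% = neutral control wells and 100% = L-leucinethiol positive control wells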
DENV2 CPE rescue = DENV2-induced cell death inhibition; 350,000 tested, 1.7% active; CPE inhibition, % at 9.99 µM; DENV2-infected cells, cytopathic effect rescue, plate reader; AID 651640; in the data active = CPE inhibition above about 20%, passing the limit was not always enough; inconclusive = no clear call, values can overlap the other calls; tested in BHK-21 cells;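 note: 0% = median of neutral control wells and 100% = median of positive control wells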
CAL PDZ FP-2 = inhibitors of human CAL PDZ peptide binding; purified CAL PDZ, TMR-peptide fluorescence polarization, 1 h; 330,000 tested, 0.02% active; inhibition, % at 20 µM; Q9HD26;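 active = highest replicate inhibition of at least 40%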;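 note: plate controls were DMSO neutral control wells for no effect and unlabeled competitor peptide control wells for full effect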
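Material: tagged CAL PDZ protein CerCALP, purified; buffer or medium: sodium phosphate/NaCl buffer pH 7.4 with TCEP, IgG, Thesit; also added: fluorescent TMR peptide probe; schedule: 1 h incubation at room temperature before polarization reading; technique: fluorescence polarization from S- and P-plane intensities, G-factor corrected; control set: unlabelled peptide and DMSO controls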
S100A4 MyoIIA = blocks human S100A4 binding to myosin IIA peptide; P26447; S100A4/TAMRA-MyoIIA peptide fluorescence polarization; inhibition, % at 10.7 µM; 360,000 tested, 0.14% active; AID 652163;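 active = mean inhibition of at least 70% across replicates, with every replicate also reaching that level; inconclusive = mean inhibition reaches 70% but some replicates fall short; inactive = mean inhibition below 70%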
Target sequence (P26447 whole entry, looked up): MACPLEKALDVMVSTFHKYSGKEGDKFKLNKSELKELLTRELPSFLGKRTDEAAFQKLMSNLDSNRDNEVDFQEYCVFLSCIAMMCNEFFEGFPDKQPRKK
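System – human S100A4 monomer protein, biochemical binding assay · Buffer or medium – Calcium-containing HEPES buffer, pH 7.2 · Timing – 5 min between mix addition and reading · Also added – TAMRA-labelled myosin IIA heavy-chain peptide probe, 5 nM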
* hit, by the source's call.

For O=C(C[C@@H]1CC[C@H](NC(=O)Nc2cc(F)ccc2F)[C@H](CO)O1)NCCCN1CCOCC1 the results were SIRT5 block 1, ERAP1 inh 3, DENV2 CPE rescue 1 and S100A4 MyoIIA 20.
Screening O=C(Nc1cnccn1)Nc1ccccc1Cl returned SIRT5 block -4, CAL PDZ FP-1 4, ERAP1 inh 1, DENV2 CPE rescue 1, CAL PDZ FP-2 -1 and S100A4 MyoIIA 0.
`O=C(Nc1ccc([N+](=O)[O-])cc1)N1CCc2ccccc2C1` gave SIRT5 block -5, CAL PDZ FP-1 -1, ERAP1 inh 0, DENV2 CPE rescue 23*, CAL PDZ FP-2 -2 and S100A4 MyoIIA 1.
Screening COc1ccccc1Nc1ncnc2c1c(C)c(C)n2CCCN(C)C returned SIRT5 block -3, CAL PDZ FP-1 -6, ERAP1 inh 2, DENV2 CPE rescue 42*, CAL PDZ FP-2 1 and S100A4 MyoIIA -2.
For O=C1CN(S(=O)(=O)Cc2ccccc2)C[C@@H]2[C@@H](c3ccc(C#CC4CC4)cc3)[C@@H](CO)N12 the results were SIRT5 block -9, ERAP1 inh 1, DENV2 CPE rescue -4 and S100A4 MyoIIA 14.
For Cc1cc([N+](=O)[O-])nn1CC(=O)N/N=C/c1ccccc1F the results were SIRT5 block -8, CAL PDZ FP-1 44*, ERAP1 inh 1, DENV2 CPE rescue -4, CAL PDZ FP-2 -1 and S100A4 MyoIIA -1.
`CCCC#Cc1ccc2c(c1)O[C@@H](CN(C)C(C)=O)[C@@H](C)CN([C@@H](C)CO)S2(=O)=O` gave SIRT5 block -3, ERAP1 inh -1, DENV2 CPE rescue -4 and S100A4 MyoIIA -6.
Screening O=C(Nc1ccc(F)cc1)N1C[C@H]2[C@@H](c3ccccc31)[C@@H](CO)N2Cc1ccccc1 returned SIRT5 block -3, ERAP1 inh -1, DENV2 CPE rescue 12 and S100A4 MyoIIA 39.
For CC1=[N+](C)c2c(ccc3cccnc23)C1(C)C the results were SIRT5 block -1, CAL PDZ FP-1 19, ERAP1 inh -2, DENV2 CPE rescue 2, CAL PDZ FP-2 -5 and S100A4 MyoIIA 159*.
C[C@@H]1CCCCO[C@H](CN(C)S(=O)(=O)c2ccc(Cl)cc2)[C@@H](C)CN([C@@H](C)CO)C(=O)c2cc(NC(=O)NC3CCCCC3)ccc2O1 was read as SIRT5 block 1, ERAP1 inh 1, DENV2 CPE rescue -9 and S100A4 MyoIIA -8.
For CCOCCCNCc1ccc(OCc2ccccc2C)c(OC)c1 the results were SIRT5 block 20*, CAL PDZ FP-1 -2, DENV2 CPE rescue 0, CAL PDZ FP-2 -2 and S100A4 MyoIIA 2.
`CO[C@@H]1CN(C)C(=O)c2ccc(NC(=O)C3CCOCC3)cc2OC[C@@H](C)N(CC2CCCCC2)C[C@H]1C` gave ERAP1 inh 3, DENV2 CPE rescue 54* and S100A4 MyoIIA -8.
Screening Cc1ccnc(NC(=O)c2ccc(COc3c(F)c(F)cc(F)c3F)o2)c1 returned SIRT5 block 0, ERAP1 inh 6, DENV2 CPE rescue -3, CAL PDZ FP-2 -1 and S100A4 MyoIIA 0.
Screening CC=Cc1ccc2n(c1=O)C[C@@H]1[C@@H](CO)[C@H](C(=O)N(C)C)N(C(=O)CC3CC3)[C@H]21 (mixture of isomers) returned SIRT5 block -5, ERAP1 inh -1, DENV2 CPE rescue -6 and S100A4 MyoIIA 5.
For C[C@@H]1CN([C@H](C)CO)C(=O)Cc2cc(NC(=O)CCC(F)(F)F)ccc2O[C@@H]1CN(C)C(=O)Nc1cccc2ccccc12 the results were SIRT5 block -1, ERAP1 inh 0, DENV2 CPE rescue 30* and S100A4 MyoIIA 2.
For NCC(O)CN(c1ccccc1)c1ccccc1 (stereo unspecified) the results were SIRT5 block 38*, CAL PDZ FP-1 -1, ERAP1 inh -1, DENV2 CPE rescue -2, CAL PDZ FP-2 0 and S100A4 MyoIIA -23.
`CCOc1ccccc1C(=O)N1CCN(c2cccc(Cl)c2)CC1` gave CAL PDZ FP-2 -2.
Screening O=C(CN1CCOCC1)N[C@@H]1CC[C@@H](CCNS(=O)(=O)c2ccccc2F)O[C@H]1CO returned SIRT5 block -2, ERAP1 inh 2, DENV2 CPE rescue 12 and S100A4 MyoIIA 7.
